Unmarked numbers belong to inactive results. Active and inactive are the calls of the source.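 The calls were made as follows: active = normalized ATPase activity over 10% above control, with a t-test p below 0.05 against the vehicle group; inactive = the rest.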
Assay: calcium sensitizers of cardiac myofibril ATPase, mechanism study for cardiac RTF activator project, biochemical, absorbance, porcine cardiac myofibrils, powder samples (AID 602232)
Conditions: phosphate absorbance 660 nm, at 10 µM, stronger effect = higher value
Method in brief: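 Medium: pCa buffer, pH 7.0, with EGTA and NTA, EC50 calcium level. Compound: 10 µM single concentration. Reagent: ATP substrate, 3.02 mM final. Repeats: five replicate wells per compound. Signal: phosphate absorbance at 660 nm, Fiske-Subbarow reagent. Schedule: 5 min pre-exposure, 7 min reaction, 25 °C.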

SMILES	normalized ATPase activity
Cc1cccn2c(=O)c(/C=C3\SC(=S)N(CC(C)C)C3=O)c(NCCCOC(C)C)nc12	1.11 (active)
CCN(CC)c1ccc(/C=c2\sc3nc4ccccc4n3c2=O)c(O)c1	0.988
CCN1C(=O)/C(=C/C=C2/SCCN2C)SC1=S	1.07
CCN1C(=O)/C(=C/N2CCc3ccccc32)SC1=S	0.984
COc1ccc(-c2nc3ccc(C4=NNC(=O)CC4C)cc3[nH]2)cc1 (stereo not given)	1.05
CC(C)COCC(CN(Cc1ccccc1)c1ccccc1)N1CCCC1 (stereo not given)	1.05
CN1CCN(CCCN2c3ccccc3Sc3ccc(C(F)(F)F)cc32)CC1	0.986
COc1ccc(OC)c(/C=C2\N=C(c3ccccc3)OC2=O)c1	1.03
S=C(Nc1ccc(N2CCOCC2)cc1)Nc1ccc2nc(-c3ccco3)c(-c3ccco3)nc2c1	1.06
CCOC(=O)c1cc2n(c1N)-c1ccccc1C2=O	1.03
Cc1ccc(/C=C2\Oc3c(ccc(O)c3CN3CCN(CCO)CC3)C2=O)cc1	0.928
CCN(CC)c1ccc(/C=C2\SC(N)=NC2=O)cc1	0.992
COc1ccccc1NS(=O)(=O)c1cc([N+](=O)[O-])ccc1N/N=C/c1c(C)[nH]c2ccccc12	1.08
CCOC(=O)c1sc(N)c(C#N)c1COC(=O)CNC(=O)c1cc(OC)c(OC)c(OC)c1	1.11 (active)
CCCN1CCc2c(sc(NC(=S)NC(=O)c3ccccc3)c2C#N)C1	0.984

From PubChem BioAssay AID602232 (The Scripps Research Institute Molecular Screening Center, 2012)
